Results from ChEMBL document CHEMBL4196090, “Design, synthesis and biological evaluation of piperazinyl-β-carbolinederivatives as anti-leishmanial agents” (Eur J Med Chem, 2018).

What was measured:
[1] = Cytotoxicity against human HeLa cells after 65 hrs by alamar blue assay; type: cell-based
Summary of the method: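 HeLa cells first screened at 500 µM. Active compounds then tested for CC50: cells seeded at 2 × 10^4/well, exposed to compound 65 h, then Alamar Blue added for a further 5 h.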

Leishmania infantum [2] = assay: Antileishmanial activity against Leishmania infantum JPCM5 MCAN/ES/98/LLM-87 promastigotes after 72 hrs by alamar blue assay; type: functional, organism-based; details: MCAN/ES/98/LLM-87, 72 h
Summary of the method: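 L. infantum JPCM5 promastigotes grown at 26 °C in HOMEM. Exposed to serial compound dilutions for 72 h, then Alamar blue read-out to give EC50.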

[3] = Selectivity index, ratio of CC50 for human HeLa cells to EC50 for Leishmania infantum JPCM5 MCAN/ES/98/LLM-87 promastigotes; type: toxicity; details: read-out: Ratio CC50/EC50
Summary of the method: (§1)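 Selectivity index computed as CC50 (HeLa, Alamar blue) divided by EC50 for the respective parasite stage.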

Leishmania donovani [4] = assay: Antileishmanial activity against Leishmania donovani promastigotes after 72 hrs by alamar blue assay; type: functional, organism-based
Summary of the method: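 L. donovani promastigotes grown at 26 °C in M199 plus 10% heat-inactivated FCS. Exposed to serial compound dilutions for 72 h, then Alamar blue read-out to give EC50.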

[5] = Selectivity index, ratio of CC50 for human HeLa cells to EC50 for Leishmania donovani promastigotes; type: toxicity; details: read-out: Ratio CC50/EC50; summary of the method: as §1
Leishmania infantum [6] = assay: Antileishmanial activity against Leishmania infantum JPCM5 MCAN/ES/98/LLM-87 axenic amastigotes after 72 hrs by alamar blue assay; type: functional, organism-based; details: MCAN/ES/98/LLM-87, 72 h
Summary of the method: (§2)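 Axenic amastigotes (L. donovani LdBOB; L. infantum clone JPCM5, grown at 26 °C in HOMEM) incubated 72 h with compounds. Viability read by Alamar blue; EC50 determined.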

[7] = Selectivity index, ratio of CC50 for human HeLa cells to EC50 for Leishmania infantum JPCM5 MCAN/ES/98/LLM-87 axenic amastigotes; type: toxicity; details: read-out: Ratio CC50/EC50; summary of the method: as §1
Leishmania donovani [8] = assay: Antileishmanial activity against Leishmania donovani LdBOB axenic amastigotes after 72 hrs by alamar blue assay; type: functional, organism-based; summary of the method: as §2
Leishmania donovani [9] = assay: Antileishmanial activity against Leishmania donovani LdBOB amastigotes infected in human THP1 cells after 72 hrs by Giemsa staining based microscopic method; type: functional, organism-based; details: THP-1, 72 h
Summary of the method: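 THP-1 cells, kept in MEM plus 10% FBS, plated at 20,000/well with 10 nM PMA, 37 °C, 5% CO2, 75 h. Washed in PBS with 1 mM CaCl2, 0.5 mM MgCl2, 0.1% BSA. Infected with axenic LdBOB amastigotes at MOI 5 for 18 h, washed, serial compound dilutions for 72 h. Methanol fixation, Giemsa stain, ~200 macrophages/well counted. % infection vs untreated control (100%) gives EC50.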

[10] = Selectivity index, ratio of CC50 for human HeLa cells to EC50 for Leishmania donovani LdBOB axenic amastigotes; type: toxicity; details: read-out: Ratio CC50/EC50; summary of the method: as §1
[11] = Selectivity index, ratio of CC50 for human HeLa cells to EC50 for Leishmania donovani LdBOB amastigotes infected in human THP1 cells; type: toxicity, cell-based; details: read-out: Ratio CC50/EC50; summary of the method: as §1
Leishmania infantum [12] = assay: Selectivity ratio of EC50 for antileishmanial activity against Leishmania infantum JPCM5 MCAN/ES/98/LLM-87 promastigotes to EC50 for antileishmanial activity against Leishmania infantum JPCM5 MCAN/ES/98/LLM-87 amastigotes; type: functional
Leishmania infantum [13] = assay: Potency index, ratio of pentamidine EC50 to compound EC50 for antileishmanial activity against Leishmania infantum JPCM5 MCAN/ES/98/LLM-87 promastigotes; type: functional
Leishmania infantum [14] = assay: Potency index, ratio of miltefosine EC50 to compound EC50 for antileishmanial activity against Leishmania infantum JPCM5 MCAN/ES/98/LLM-87 promastigotes; type: functional

Row | Structure (SMILES) | CC50 at 65 h [1] [µM] | EC50 (Leishmania infantum [2]) [µM] | selectivity ratio [3] | EC50 (Leishmania donovani [4]) [µM] | selectivity ratio [5] | EC50 (Leishmania infantum [6]) [µM] | selectivity ratio [7] | EC50 (Leishmania donovani [8]) [µM] | EC50 (Leishmania donovani [9]) [µM] | selectivity ratio [10] | selectivity ratio [11] | Ratio EC50 (Leishmania infantum [12]) | Ratio EC50 (Leishmania infantum [13]) | Ratio EC50 (Leishmania infantum [14])
1 | O=C(c1cc2c([nH]c3ccccc32)c(-c2ccccc2)n1)N1CCN(c2ccncc2)CC1 | 78.7 | 66.7 | 1.2 | 68.5 | 1.2 |  |  |  |  |  |  |  |  | 
2 | O=C(c1cc2c([nH]c3ccccc32)c(-c2ccccc2)n1)N1CCN(c2ccccc2F)CC1 | > 500 | 14.9 | > 33.6 | 3.47 | > 144 | 9.4 | > 53.2 | 2.8 | 4 | > 179 | > 125 |  |  | 
3 | O=C(c1cc2c([nH]c3ccccc32)c(-c2ccccc2)n1)N1CCN(c2cccc(Cl)c2)CC1 | 18.4 | 15.9 | 1.2 | 13.2 | 1.4 | 3.3 | 5.6 | 10.2 | 6.8 | 1.8 | 2.7 |  |  | 
4 | CCCCCCCCCCCCCCCCOP(=O)([O-])OCC[N+](C)(C)C [MILTEFOSINE] |  | 12.6 |  | 3.12 |  | 4.8 |  | 2.8 | 6.4 |  |  |  |  | 
5 | Cc1ccc(N2CCN(C(=O)c3cc4c([nH]c5ccccc54)c(-c4ccccc4)n3)CC2)cc1 | > 500 | 9.63 | > 51.9 | 4.91 | > 102 | 6.2 | > 80.6 | 3.3 | 5.7 | > 152 | > 87.7 | 2 - 5 |  | 
6 | Cc1ccccc1N1CCN(C(=O)c2cc3c([nH]c4ccccc43)c(-c3ccccc3)n2)CC1 | > 500 | 36.2 | > 13.8 | 12.6 | > 39.7 |  |  | 6 | 9.6 | > 83.3 | > 52.1 |  |  | 
7 | COc1ccccc1N1CCN(C(=O)c2cc3c([nH]c4ccccc43)c(-c3ccccc3)n2)CC1 | 205 | 3.35 | 61.1 | 3.49 | 58.7 | 4.9 | 41.8 | 2.3 | 8 | 89 | 25.6 | 2 - 5 | 4 | 4
8 | O=C(c1cc2c([nH]c3ccccc32)c(-c2ccccc2)n1)N1CCN(c2ccccc2)CC1 | 38.1 | 12.5 | 3 | 16.3 | 2.3 | 4.5 | 8.5 | 12.5 | 7.3 | 3 | 5.2 |  |  | 
9 | O=C(c1cc2c([nH]c3ccccc32)c(-c2ccccc2)n1)N1CCN(c2ccc([N+](=O)[O-])cc2)CC1 | > 500 | 19.8 | > 25.5 | 12.8 | > 39.1 | 24.8 | > 20.2 | 11.8 | 21.5 | > 42.4 | > 23.3 |  |  | 
